Measured values as given in ChEMBL document CHEMBL2062382, “Bicyclic C21 terpenoids from the marine sponge Clathria compressa” (J Nat Prod, 2012).
In brackets after ≈: the same amount, converted by molar mass. Activity calls are given as the source filed them. No cut-off for these calls is given here.

Legend:
[1] = test system: Staphylococcus aureus; assay: Antibacterial activity against vancomycin-resistant Staphylococcus aureus up to 128 ug/ml after 20 hrs by broth microdilution method; assay type: functional, organism-based
Procedure, shortened: (§1)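 ATCC strains grown on Müller-Hinton agar 37 °C 24 h, then in Müller-Hinton broth 37 °C 24 h. MIC by two-fold serial broth microdilution, 0.01 to 128 μg/mL; samples dissolved in 5% DMSO in water, final DMSO below 0.5% in all wells, duplicate. Mid-log cells at initial A600 0.001; read after 20 h at 37 °C with gentle shaking. Methicillin control included.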

[2] = Cytotoxicity against human BG02 cells at 40 uM; assay type: cell-based; conditions: bg02, 40 µM
Procedure, shortened: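 Growth inhibition of human embryonic stem cells (BG02) was tracked by real-time cell electronic sensing (RT-CES) in a 96-well format, with each compound tested at 40 µM.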

[3] = test system: Klebsiella pneumoniae; assay: Antibacterial activity against Klebsiella pneumoniae ATCC 10031 at 128 ug/ml after 20 hrs by broth microdilution method; assay type: functional, organism-based
Procedure, shortened: (§2)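 Strains are grown on Müller-Hinton agar at 37 °C for 24 h, then in Müller-Hinton broth at 37 °C for 24 h. Mid-log cells at an initial 600 nm absorbance of 0.001 are exposed to two-fold serial dilutions from 0.01 to 128 µg/mL, in duplicate. Samples are dissolved in 5% DMSO/H2O, giving final DMSO below 0.5% in wells and matched in controls. Methicillin is the reference. MIC is read after 20 h at 37 °C with gentle shaking.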

[4] = test system: Staphylococcus aureus; assay: Antibacterial activity against methicillin-resistant Staphylococcus aureus ATCC 33591 up to 128 ug/ml after 20 hrs by broth microdilution method; assay type: functional, organism-based; procedure, shortened: as §1
[5] = test system: Staphylococcus aureus; assay: Antibacterial activity against Staphylococcus aureus ATCC 6538P up to 128 ug/ml after 20 hrs by broth microdilution method; assay type: functional, organism-based; procedure, shortened: as §2
[6] = test system: Escherichia coli; assay: Antibacterial activity against Escherichia coli KCTC 1923 at 128 ug/ml after 20 hrs by broth microdilution method; assay type: functional, organism-based
[7] = test system: Staphylococcus aureus; assay: Antibacterial activity against vancomycin-resistant Staphylococcus aureus after 20 hrs by broth microdilution method; assay type: functional; procedure, shortened: as §1
[8] = test system: Staphylococcus aureus; assay: Antibacterial activity against methicillin-resistant Staphylococcus aureus ATCC 33591 after 20 hrs by broth microdilution method; assay type: functional; conditions: ATCC 33591, 20 h; procedure, shortened: as §1
[9] = test system: Staphylococcus aureus; assay: Antibacterial activity against Staphylococcus aureus ATCC 6538P after 20 hrs by broth microdilution method; assay type: functional; procedure, shortened: as §2

SMILES | Activity [1] | Activity [2] | Activity [3] | Activity [4] | Activity [5] | Activity [6] | MIC [7] | MIC [8] | MIC [9]
C=C1CC[C@@H]2[C@](C)(CCC[C@@]2(C)/C=C/C(O)C(C)(C)O)[C@H]1CC(=O)NCCS(=O)(=O)O (relative stereo) | inactive | Non-toxic | inactive | inactive | inactive | inactive | – | – | –
C=C1CC[C@@H]2[C@](C)(CCC[C@@]2(C)/C=C/C=C(C)C)[C@H]1CC(=O)O (relative stereo) | – | Non-toxic | inactive | – | – | inactive | 64 µg/mL (≈ 202 µM) | 64 µg/mL (≈ 202 µM) | 32 µg/mL (≈ 101 µM)
C=C1CC[C@@H]2[C@](C)(CCC[C@@]2(C)/C=C/C=C(C)C)[C@H]1CC(=O)NCCS(=O)(=O)O (relative stereo) | inactive | Non-toxic | inactive | inactive | inactive | inactive | – | – | –
